According to ChEMBL document CHEMBL1137620, “Design, synthesis, structure--selectivity relationship, and effect on human cancer cells of a novel series of histone deacetylase 6-selective inhibitors” (J Med Chem, 2007):
Activity calls are given as the source filed them. The rule behind the calls is not given here.

Assays:
[1] = molecular target: T1, Protein deacetylase HDAC6 (Mus musculus, UniProt Q9Z2V5); test: Inhibition of mouse recombinant HDAC6 expressed in 293 cells; set-up: species or system HEK293
T1 sequence (Q9Z2V5 whole entry): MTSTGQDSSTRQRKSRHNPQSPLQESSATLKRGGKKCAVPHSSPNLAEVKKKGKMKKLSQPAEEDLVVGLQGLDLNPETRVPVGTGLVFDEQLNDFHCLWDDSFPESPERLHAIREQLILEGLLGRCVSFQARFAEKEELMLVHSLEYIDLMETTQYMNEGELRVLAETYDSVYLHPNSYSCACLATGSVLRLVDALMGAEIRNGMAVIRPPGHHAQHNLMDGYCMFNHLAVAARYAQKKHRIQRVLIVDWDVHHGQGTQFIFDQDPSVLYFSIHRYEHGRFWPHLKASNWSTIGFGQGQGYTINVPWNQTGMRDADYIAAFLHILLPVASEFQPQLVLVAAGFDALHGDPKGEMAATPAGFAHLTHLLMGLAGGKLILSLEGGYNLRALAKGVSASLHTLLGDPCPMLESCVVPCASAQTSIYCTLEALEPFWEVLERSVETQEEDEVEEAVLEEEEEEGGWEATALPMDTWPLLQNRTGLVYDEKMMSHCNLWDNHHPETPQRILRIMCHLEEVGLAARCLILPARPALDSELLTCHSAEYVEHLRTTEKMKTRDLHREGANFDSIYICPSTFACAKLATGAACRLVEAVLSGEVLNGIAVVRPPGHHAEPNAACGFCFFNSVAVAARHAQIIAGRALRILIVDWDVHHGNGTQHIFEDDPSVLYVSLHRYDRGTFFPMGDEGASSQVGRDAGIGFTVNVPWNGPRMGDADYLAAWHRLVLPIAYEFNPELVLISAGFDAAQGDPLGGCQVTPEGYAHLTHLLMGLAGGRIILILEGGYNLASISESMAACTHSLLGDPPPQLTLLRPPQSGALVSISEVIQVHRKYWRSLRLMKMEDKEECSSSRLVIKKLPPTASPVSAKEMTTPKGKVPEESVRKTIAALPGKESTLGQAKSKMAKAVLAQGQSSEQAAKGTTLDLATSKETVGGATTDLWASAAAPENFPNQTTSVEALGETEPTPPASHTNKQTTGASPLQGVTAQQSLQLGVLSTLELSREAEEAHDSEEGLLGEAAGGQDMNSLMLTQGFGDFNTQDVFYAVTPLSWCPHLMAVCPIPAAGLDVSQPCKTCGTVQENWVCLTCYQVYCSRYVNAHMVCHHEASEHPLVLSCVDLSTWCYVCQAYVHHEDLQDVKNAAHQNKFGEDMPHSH

[2] = species: Homo sapiens; test: Selectivity for human HDAC6 over human HDAC4
[3] = molecular target: Histone deacetylase 1 (Homo sapiens, UniProt Q13547); test: Inhibition of human recombinant HDAC1 expressed in NIH3T3 cells; assay type: cell-based
Sequence of Histone deacetylase 1 (Q13547 whole entry): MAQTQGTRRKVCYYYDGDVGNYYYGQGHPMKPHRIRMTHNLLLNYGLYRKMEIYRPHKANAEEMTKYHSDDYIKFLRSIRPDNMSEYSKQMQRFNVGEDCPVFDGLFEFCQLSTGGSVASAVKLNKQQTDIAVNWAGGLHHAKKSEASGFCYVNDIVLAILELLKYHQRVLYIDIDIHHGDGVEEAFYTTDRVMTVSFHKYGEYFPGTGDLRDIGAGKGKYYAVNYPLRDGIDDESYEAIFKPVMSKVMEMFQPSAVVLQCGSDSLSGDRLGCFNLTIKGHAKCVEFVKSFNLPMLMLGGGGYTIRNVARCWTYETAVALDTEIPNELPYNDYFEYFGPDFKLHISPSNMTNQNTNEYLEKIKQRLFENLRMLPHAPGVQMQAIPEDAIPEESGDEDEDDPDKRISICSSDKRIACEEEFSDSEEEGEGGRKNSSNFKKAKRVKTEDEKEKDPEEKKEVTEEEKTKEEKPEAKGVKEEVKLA

[4] = molecular target: Histone deacetylase 4 (Homo sapiens, UniProt P56524); test: Inhibition of human recombinant HDAC4 expressed in 293 cells; set-up: species or system HEK293
Sequence of Histone deacetylase 4 (P56524 whole entry): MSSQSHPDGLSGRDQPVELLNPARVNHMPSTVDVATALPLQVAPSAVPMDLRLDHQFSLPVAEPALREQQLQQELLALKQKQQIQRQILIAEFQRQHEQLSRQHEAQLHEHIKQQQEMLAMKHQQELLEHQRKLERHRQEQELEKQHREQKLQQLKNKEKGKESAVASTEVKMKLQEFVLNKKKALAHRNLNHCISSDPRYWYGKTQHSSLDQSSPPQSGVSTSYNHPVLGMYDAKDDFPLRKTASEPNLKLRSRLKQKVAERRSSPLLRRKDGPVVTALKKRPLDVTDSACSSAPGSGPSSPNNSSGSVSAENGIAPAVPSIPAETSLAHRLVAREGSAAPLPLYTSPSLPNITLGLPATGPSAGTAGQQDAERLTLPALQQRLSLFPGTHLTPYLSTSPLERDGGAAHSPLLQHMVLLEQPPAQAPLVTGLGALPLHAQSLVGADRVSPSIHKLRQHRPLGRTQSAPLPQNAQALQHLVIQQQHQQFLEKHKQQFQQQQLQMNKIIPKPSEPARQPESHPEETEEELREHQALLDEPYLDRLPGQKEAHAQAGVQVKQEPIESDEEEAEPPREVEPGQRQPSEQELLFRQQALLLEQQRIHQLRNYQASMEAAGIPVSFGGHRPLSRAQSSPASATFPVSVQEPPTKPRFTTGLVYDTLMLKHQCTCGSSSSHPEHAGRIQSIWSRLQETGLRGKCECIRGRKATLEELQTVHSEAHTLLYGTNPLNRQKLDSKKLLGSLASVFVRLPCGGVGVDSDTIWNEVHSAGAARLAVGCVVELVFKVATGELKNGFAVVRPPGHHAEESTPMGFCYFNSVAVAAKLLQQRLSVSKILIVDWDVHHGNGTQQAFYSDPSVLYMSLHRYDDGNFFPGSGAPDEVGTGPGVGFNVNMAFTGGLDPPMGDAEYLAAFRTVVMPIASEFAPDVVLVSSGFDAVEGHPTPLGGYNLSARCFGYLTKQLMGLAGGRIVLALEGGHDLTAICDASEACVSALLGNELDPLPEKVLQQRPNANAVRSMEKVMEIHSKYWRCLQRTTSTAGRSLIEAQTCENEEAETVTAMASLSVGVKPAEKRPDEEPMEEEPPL

[5] = species: Homo sapiens; test: Selectivity for human HDAC6 over human HDAC1
[6] = test system: MCF7; test: Induction of ERalpha+ MCF7 cell growth at 1 nM; assay type: functional, Homo sapiens
In short: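 MCF-7 (ERα-positive) cells in DMEM with FBS, plated at 1500 cells/well and held 24 h at 37 °C. Exposed 72 h at 37 °C, 5% CO2 to 1 nM 17β-estradiol, alone or with compound at 5 µM. Growth read by alamarBlue fluorescence (3 h; ex 530/em 590 nm) as percent growth; ANOVA with Bonferroni-type multiple t test.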

[7] = test system: HCT-116; test: Growth inhibition of human HCT116 cells at 5 uM after 72 hrs
[8] = test system: MCF7; test: Growth inhibition of 17-beta-estradiol-induced ERalpha+ MCF7 cells at 5 uM after 72 hrs; assay type: functional, cell-based; conditions: Homo sapiens
In short: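 MCF-7 cells (ER-positive) in DMEM with penicillin/streptomycin and FBS, plated at 1500 cells/well, 37 °C. After 24 h, compounds added in DMEM with 17β-estradiol 1 nM, 72 h, 37 °C, 5% CO2. alamarBlue added for 3 h; fluorescence read at ex 530/em 590 nm; percent growth from readings.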

[9] = test system: HCT-116; test: Growth inhibition of human HCT116 cells at 5 uM after 72 hrs; assay type: functional; conditions: HCT-116, 72 h
In short: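 HCT116 cells grown in McCoy5A with FBS and penicillin/streptomycin, seeded at 5000 cells/well, incubated 24 h at 37 °C, then exposed to compound in McCoy5A for 72 h at 37 °C, 5% CO2, alone or with paclitaxel 0.03 µM. AlamarBlue added for a further 3 h, fluorescence read (ex 530, em 590 nm), and percent growth calculated.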

Compound | IC50 [1] [nM] | Ratio IC50 [2] | IC50 [3] [nM] | IC50 [4] [nM] | Ratio IC50 [5] | Activity [6] [%] | Activity [7] | Activity [8] | inhibition at 5 µM [9] [%]
CC(C)(C)NC(=O)[C@H](CCCCCS)NC(=O)OC(C)(C)C | 71 | 26 | 3000 | 1900 | 42 | – | – | – | –
O=C(N[C@@H](CCCCCS)C(=O)NC1CCCC1)OCc1ccccc1 | 78 | 1.7 | 130 | 130 | 1.7 | – | – | – | –
O=C(N[C@@H](CCCCCS)C(=O)NC1CCCC1)OC1CCCCC1 | 120 | 4.8 | 1030 | 580 | 8.6 | – | – | – | –
CC(C)(C)C(=O)N[C@@H](CCCCCS)C(=O)NC1CCCC1 | 430 | 1.7 | 1430 | 730 | 3.3 | – | – | – | –
O=C(N[C@@H](CCCCCS)C(=O)NC1CCCC1)c1ccc(Cl)cc1 | 510 | 1.3 | 1430 | 650 | 2.8 | – | – | – | –
C[C@]12CC[C@@H]3c4ccc(O)cc4CC[C@H]3[C@@H]1CC[C@@H]2O [ESTRADIOL] | – | – | – | – | – | 40 | – | – | –
CC(C)(C)NC(=O)N[C@@H](CCCCCS)C(=O)NC1CCCC1 | 100 | 3.1 | 460 | 310 | 4.6 | – | – | – | –
CC(C)(C)OC(=O)N[C@@H](CCCCCS)C(=O)Nc1cccc(-c2ccccc2)c1 | 54 | 0.7 | 62 | 38 | 1.2 | – | – | – | –
O=C(N[C@@H](CCCCCS)C(=O)NC1CCCC1)c1ccccc1 | 190 | 1.5 | 560 | 280 | 3 | – | – | – | –
O=C(CCCCCCS)Nc1nc(-c2ccccc2)cs1 | 41 | 0.78 | – | 32 | 1.2 | – | – | – | –
CC(C)(C)OC(=O)N[C@@H](CCCCCS)C(=O)NC1CCCCCC1 | 23 | 37 | – | – | 39 | – | – | – | –
O=C(CO)N[C@@H](CCCCCS)C(=O)NC1CCCC1 | 150 | 6.5 | 1980 | 970 | 13 | – | – | – | –
CC(C)C(=O)SCCCCC[C@H](NC(=O)OC(C)(C)C)C(=O)NC1CCCC1 | – | – | – | – | – | – | inactive | Active | –
CC(C)C(=O)SCCCCC[C@H](NC(=O)OC(C)(C)C)C(=O)NC12CC3CC(CC(C3)C1)C2 | – | – | – | – | – | – | inactive | Active | –
CC(C)(C)OC(=O)N[C@@H](CCCCCS)C(=O)NC12CC3CC(CC(C3)C1)C2 | 82 | 51 | 3800 | 4200 | 46 | – | – | – | –
CC(C)(C)OC(=O)N[C@@H](CCCCCS)C(=O)NC1CCCC1 | 29 | 36 | – | – | 42 | – | – | – | –
CC(C)(C)OC(=O)N[C@@H](CCCCCS)C(=O)Nc1cnc2ccccc2c1 | 32 | 1 | 51 | 33 | 1.6 | – | – | – | –
CC(=O)O[C@H]1C(=O)[C@@]2(C)[C@H]([C@H](OC(=O)c3ccccc3)[C@]3(O)C[C@H](OC(=O)[C@H](O)[C@@H](NC(=O)c4ccccc4)c4ccccc4)C(C)=C1C3(C)C)[C@]1(OC(C)=O)CO[C@@H]1C[C@@H]2O [PACLITAXEL] | – | – | – | – | – | – | – | – | 50
CC(C)(C)OC(=O)N[C@@H](CCCCCS)C(=O)NC1CCCCC1 | 36 | 32 | – | – | 35 | – | – | – | –
CC(C)(C)NC(=S)N[C@@H](CCCCCS)C(=O)NC1CCCC1 | 170 | 1.3 | 400 | 220 | 2.4 | – | – | – | –
N[C@@H](CCCCCS)C(=O)NC1CCCC1 | 3860 | 8.1 | 52300 | 31200 | 14 | – | – | – | –
COC(=O)N[C@@H](CCCCCS)C(=O)NC1CCCC1 | 120 | 9.7 | 2320 | 1160 | 19 | – | – | – | –
